Assay outcomes from PubChem BioAssay.
mIAP block: mouse IAP inhibition; purified mouse IAP, CDP-Star luminescence, 30 min; actives 0.2% (n = 330,000); inhibition, % at 10 µM; AID 2806;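 active = inhibition of at least 40% at 10 µM in the primary screen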
mIAP act: mouse IAP activation; muIAP, CDP-Star luminescence, 30 min; stronger effect = higher value; 1 = vehicle-only enzyme signal, 0 = enzyme-free wells; activation factor at 10 µM; actives 0.24% (n = 330,000); AID 2805;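 active = activation factor of at least 2 at 20 µM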
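System: mouse IAP enzyme. Reagent: CDP-Star chemiluminescent phosphatase substrate. Benchmarks: DMSO wells, no-enzyme wells. Times: 30 min enzyme-substrate-compound incubation at room temperature. Detection: luminescence from enzymatic CDP-Star hydrolysis. Doses: test compounds delivered from DMSO solution.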
hIAP activ: increases human intestinal alkaline phosphatase activity | P09923 | purified human IAP, CDP-Star luminescence, 30 min; stronger effect = higher value; 1 = vehicle-only enzyme, 0 = enzyme-free background | activation factor at 10 µM | actives 0.16% (n = 330,000) | AID 2524;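 active = activation factor of the enzyme at least 2-fold when tested at 20 µM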
Target sequence (P09923 whole entry, looked up): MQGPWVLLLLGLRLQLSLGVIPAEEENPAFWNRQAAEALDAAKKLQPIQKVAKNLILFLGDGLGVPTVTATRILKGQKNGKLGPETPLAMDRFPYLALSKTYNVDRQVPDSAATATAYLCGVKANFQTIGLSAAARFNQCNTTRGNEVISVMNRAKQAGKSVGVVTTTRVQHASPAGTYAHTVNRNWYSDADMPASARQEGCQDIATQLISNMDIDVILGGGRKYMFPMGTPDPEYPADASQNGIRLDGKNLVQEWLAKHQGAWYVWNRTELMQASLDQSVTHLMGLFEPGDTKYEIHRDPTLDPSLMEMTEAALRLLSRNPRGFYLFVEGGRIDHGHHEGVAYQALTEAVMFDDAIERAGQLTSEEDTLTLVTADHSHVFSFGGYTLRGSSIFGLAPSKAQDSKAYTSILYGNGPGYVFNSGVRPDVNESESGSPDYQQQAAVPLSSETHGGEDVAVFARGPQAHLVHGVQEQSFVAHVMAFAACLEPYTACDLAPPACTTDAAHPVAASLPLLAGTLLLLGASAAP
bIAP activator: increases bovine intestinal alkaline phosphatase activity. purified bovine IAP, CDP-star luminescence, 30 min; stronger effect = higher value; fold of DMSO-control signal, blank-subtracted. activation factor at 20 µM. actives 0.17% (n = 200,000). AID 1016;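 active = activation factor of 2 or more at 20 µM, a signal rise over negative controls twice the positive control's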
hIAP inh: blocks human intestinal alkaline phosphatase | P09923 | purified IAP, CDP-Star luminescence, 30 min | inhibition, % at 10 µM | actives 0.12% (n = 330,000);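 active = inhibition reaching a set limit with compound at 10 µM in the primary screen, cut at about 35% in these data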
bIAP inhibitor: blocks bovine intestinal alkaline phosphatase activity; inhibition, % at 20 µM; purified bovine IAP, CDP-star luminescence, 30 min; 190,000 tested, under 10 active;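 active = over 50% inhibition of intestinal alkaline phosphatase at 20 µM in the single-dose screen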
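System: purified bovine intestinal alkaline phosphatase (IAP) enzyme; Input: IAP diluted 1/65,000,000 in the well; Measured by: CDP-star luminescence signal; Compound dosing: 20 µM single dose; Incubation: 30 min reaction at room temperature.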
hIAP act conf: human IAP activation confirmation. purified IAP, CDP-Star luminescence, 30 min; stronger effect = lower value. activation (%Activity, negative = activation), % at 8.3 µM. actives 10% (n = 880). shares compounds with hIAP activ;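 active = at least twofold enzyme activation in any of six single-dose repeats, which the averaged readout prints as negative percent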
Of the large screens only hits and unclear results are named; the others gave an inactive call (follow-up assays come after a bar, where shown). Rows were chosen to be rich in hits. Some 0.72% of all compounds tested hit in one or more screens of this group.

N#C/C(=C\c1ccccc1)C(=O)NC(=O)Oc1ccccc1	hIAP inh 38 | hIAP act conf inactive
OCc1c[nH]c(=S)n1CCOc1cccc(C(F)(F)F)c1	none (no result: bIAP activator, bIAP inhibitor)
C/C(=N/NC(=O)c1ccc(Cn2cccn2)o1)c1cccc(NC(=O)c2ccncc2)c1	hIAP inh 46 (no result: bIAP activator, bIAP inhibitor) | hIAP act conf -101
CCS(=O)(=O)N1Cc2ccccc2CC1C(=O)N(C)Cc1ccc(OC)c(F)c1 (stereo unspecified)	none (no result: bIAP activator, bIAP inhibitor)
CCOc1ccc(NC(=O)CNc2cccc(S(=O)(=O)N3CCCCCC3)c2)cc1OCC	none (no result: bIAP activator, bIAP inhibitor)
COc1ccc2nc(N3CCC(O)CC3)c(C#N)cc2c1	hIAP inh 35 | hIAP act conf inactive
O=C(CCN1C(=O)/C(=C/c2ccccc2Cl)SC1=S)NC1CCCC1	none (no result: bIAP activator, bIAP inhibitor)
CC1CCCN(C(=O)C2CCN(S(=O)(=O)c3cccc4nsnc34)CC2)C1 (stereo unspecified)	hIAP inh 49 (no result: bIAP activator, bIAP inhibitor) | hIAP act conf inactive
COc1ccc(CCNC(=O)c2ccccc2NC(=O)C2=C(C)OCCS2)c(OC)c1	none (no result: bIAP activator, bIAP inhibitor)
Cc1nc2c3ccccc3nc(NNC(=O)CCC(=O)NCCN3CCN(c4ccccc4)CC3)n2n1	hIAP activ 2.3 (no result: bIAP activator, bIAP inhibitor) | hIAP act conf -97
CC12CCC(C(=O)N/N=C/c3ccc(O)cc3)(OC1=O)C2(C)C (stereo unspecified)	none (no result: bIAP activator, bIAP inhibitor)
CCN(CCNC(=O)C1CCN(Cc2nc(-c3ccc(Cl)cc3)oc2C)CC1)c1ccccc1	none
Cc1ccc(N2C(=O)CSCC2=O)cc1	none
CN(C)c1ccc(N=Nc2ccccc2C(=O)OCC(=O)NC2CCCC2)cc1	hIAP inh 40 | hIAP act conf inactive
O=C(NNC(=O)c1ccc(Br)o1)c1csc(N2CCOCC2)n1	hIAP activ 2.2 (no result: bIAP activator, bIAP inhibitor) | hIAP act conf inactive
CCCC(CCC)C(=O)NCCN1CCOCC1	hIAP inh 39 | hIAP act conf inactive
COc1ccc(C(=O)NCc2ccncc2)cc1S(=O)(=O)NCc1ccc(Cl)cc1	none (no result: bIAP activator, bIAP inhibitor)
O=C(c1ccc2c(c1)OCO2)[C@@H]1[C@@H]2C(=O)N(C3CCCCC3)C(=O)[C@@H]2C2c3ccccc3C=CN21 (stereo partly specified)	none (no result: mIAP block, mIAP act, hIAP activ, hIAP inh)
O=C(CSc1nc2c(c(=O)n1-c1ccc(F)cc1)SCC2)N1CCCC1	hIAP activ 2.1 | hIAP act conf inactive
Clc1ccc(-c2nc(-c3ccccn3)no2)cc1Cl	hIAP activ 2.1 | hIAP act conf inactive
Cc1cc(NS(=O)(=O)c2ccc(NC(=O)C(C)Oc3ccc4c(C)cc(=O)oc4c3)cc2)no1 (stereo unspecified)	hIAP activ 2.6 | hIAP act conf inactive
CCN(CC)C(=O)C(=O)N/N=C/c1ccc(Cl)cc1Cl	hIAP activ 2.1 | hIAP act conf inactive
CCC(=O)c1ccc(OCc2ccc(C(=O)c3ccccc3)cc2)cc1	none
COc1cc(/C=C2\SC(=S)N(NC(=O)c3ccccc3O)C2=O)ccc1O	none (no result: bIAP activator, bIAP inhibitor)
COc1ccc(Cn2ccnc2SCC(=O)Nc2ccccc2OC)cc1	none (no result: bIAP activator, bIAP inhibitor)
CSc1nnc(-c2ccccc2)c(-c2ccccc2)n1	none (no result: bIAP activator, bIAP inhibitor)
O=S(=O)(c1ccc2ccccc2c1)n1cccn1	hIAP inh 41 (no result: bIAP activator, bIAP inhibitor) | hIAP act conf inactive
CCCCNC(=O)CCC(=O)NNc1nc2ccccc2c2nc(C)nn12	hIAP activ 2.5 | hIAP act conf inactive
Cc1ccc(NC(=S)N(Cc2cccc(Br)c2)CC2CCC(C(=O)O)CC2)cc1Cl (stereo unspecified)	none
O=C(CCC1CCCCC1)Nc1nccs1	none
CC(=O)Nc1ccc(N/C(N)=N/c2nc(C)cc(C)n2)cc1	none
COc1ccc(C)cc1NS(=O)(=O)c1ccc2c(c1)CCN2C(C)=O	none (no result: bIAP activator, bIAP inhibitor)
O=C(CC1CCCCC1)Nc1ncn[nH]1	hIAP activ 2, bIAP activator 2.8 | hIAP act conf inactive
CCNC(=O)Nc1ccccc1C(=O)OC	none
Cc1cc(C)nc(Nc2n[nH]c(COc3ccc4ccccc4c3)n2)n1	hIAP activ 2 | hIAP act conf inactive
CCCCOCCCNC(=S)Nc1ccc(S(=O)(=O)N2CCOCC2)cc1	none (no result: bIAP activator, bIAP inhibitor)
O=C(NNC(=O)c1cc(Br)ccc1O)c1csc(N2CCOCC2)n1	hIAP activ 2.4 (no result: bIAP activator, bIAP inhibitor) | hIAP act conf inactive
COc1ccc(NC(=O)CN2C(=O)COc3ccc(S(=O)(=O)N4CCCCCC4)cc32)cc1	hIAP inh 37 (no result: bIAP activator, bIAP inhibitor) | hIAP act conf inactive
CC1CCCC/C1=N/Nc1ccc([N+](=O)[O-])cc1[N+](=O)[O-] (stereo unspecified)	hIAP inh 37 (no result: bIAP inhibitor) | hIAP act conf inactive
Cc1cccc(-n2ncc3c(NNC(=O)c4ccco4)ncnc32)c1	hIAP activ 3.5 (no result: bIAP activator, bIAP inhibitor) | hIAP act conf -74
CCOC(=O)c1c(C)[nH]c(C(=O)N/N=C\c2ccccc2O)c1C	none (no result: mIAP block, mIAP act, hIAP activ, hIAP inh)
COc1cc(/C=C(\C#N)C(=O)N2CCOCC2)cc(Br)c1O	none
O=C(COC(=O)/C=C/c1ccccc1[N+](=O)[O-])NC(=O)NC1CCCC1	none (no result: bIAP activator, bIAP inhibitor)
NC1=NC(=O)/C(=C\c2ccc(-c3ccc(Cl)cc3)o2)S1	none (no result: bIAP activator, bIAP inhibitor)
O=C1c2[nH]nc(-c3ccccc3O)c2C(c2cccc(Cl)c2)N1Cc1ccco1 (stereo unspecified)	hIAP activ 2.3 | hIAP act conf inactive
Cn1c(SCC(=O)Nc2ccccc2)nc2ccccc2c1=O	none (no result: bIAP activator, bIAP inhibitor)
CC(C)Oc1ccc(C(=O)Nc2ncn[nH]2)cc1	hIAP activ 2 (no result: bIAP activator, bIAP inhibitor) | hIAP act conf -65
O=C(O)c1ccc(NC(=S)NC2CCCCC2)cc1	none
O=C(CCCN1C(=O)/C(=C/c2cccs2)SC1=S)Nc1ccc(O)c(C(=O)O)c1	none (no result: mIAP block, mIAP act, hIAP activ, hIAP inh)
Cc1ccc(NC(=S)NNC(=O)c2nnn(-c3ccccc3)c2C)cc1	hIAP activ 2.2 | hIAP act conf inactive
CC1=NN(C(N)=S)C(=O)C1N=Nc1c(C)n(C)n(-c2ccccc2)c1=O (stereo unspecified)	none (no result: bIAP activator, bIAP inhibitor)
O=C(CCN1CCN(Cc2ccccc2)CC1)NNC(=O)Nc1cccc(C(F)(F)F)c1	hIAP activ 2 (no result: bIAP activator, bIAP inhibitor) | hIAP act conf inactive
Cn1c(CCC(=O)O)nc2cc(S(=O)(=O)N3CCCCC3)ccc21	none (no result: bIAP activator, bIAP inhibitor)
O=C(c1ccco1)N1CCN(c2nc(-c3ccc(F)cc3)cs2)CC1	hIAP activ 2 | hIAP act conf inactive
COc1ccc(N2C(=O)N3[C@H](c4cccc(C)c4)[C@@H]4C(=O)N(Cc5ccccc5)C(=O)[C@@H]4[C@]3(Cc3ccccc3)C2=O)cc1	none (no result: bIAP activator, bIAP inhibitor)
O=C1/C(=C\c2ccc(O)c(O)c2)N=C2CCCCCN12	hIAP inh 57 (no result: bIAP activator, bIAP inhibitor) | hIAP act conf inactive
CCOC(=O)/C(=N\Nc1ccc(OC)cc1)c1csc(Nc2ccccc2)n1	hIAP inh 39 | hIAP act conf inactive
NS(=O)(=O)c1ccc(CNC(=O)Cc2c(F)cccc2Cl)cc1	none
